In PMC2883171 (Organic & biomolecular chemistry, 2008):
Where “and” joins values, the source holds several entries; their conditions need not be identical. Equal values may be shown once.

Legend:
[1] = molecular target: T1, soybean lipoxygenase-1 (sLO-1) (Glycine max, UniProt P08170); assay: Kinetic inhibition assay of sLO-1; assay type: biochemical
T1 sequence (P08170 1-839): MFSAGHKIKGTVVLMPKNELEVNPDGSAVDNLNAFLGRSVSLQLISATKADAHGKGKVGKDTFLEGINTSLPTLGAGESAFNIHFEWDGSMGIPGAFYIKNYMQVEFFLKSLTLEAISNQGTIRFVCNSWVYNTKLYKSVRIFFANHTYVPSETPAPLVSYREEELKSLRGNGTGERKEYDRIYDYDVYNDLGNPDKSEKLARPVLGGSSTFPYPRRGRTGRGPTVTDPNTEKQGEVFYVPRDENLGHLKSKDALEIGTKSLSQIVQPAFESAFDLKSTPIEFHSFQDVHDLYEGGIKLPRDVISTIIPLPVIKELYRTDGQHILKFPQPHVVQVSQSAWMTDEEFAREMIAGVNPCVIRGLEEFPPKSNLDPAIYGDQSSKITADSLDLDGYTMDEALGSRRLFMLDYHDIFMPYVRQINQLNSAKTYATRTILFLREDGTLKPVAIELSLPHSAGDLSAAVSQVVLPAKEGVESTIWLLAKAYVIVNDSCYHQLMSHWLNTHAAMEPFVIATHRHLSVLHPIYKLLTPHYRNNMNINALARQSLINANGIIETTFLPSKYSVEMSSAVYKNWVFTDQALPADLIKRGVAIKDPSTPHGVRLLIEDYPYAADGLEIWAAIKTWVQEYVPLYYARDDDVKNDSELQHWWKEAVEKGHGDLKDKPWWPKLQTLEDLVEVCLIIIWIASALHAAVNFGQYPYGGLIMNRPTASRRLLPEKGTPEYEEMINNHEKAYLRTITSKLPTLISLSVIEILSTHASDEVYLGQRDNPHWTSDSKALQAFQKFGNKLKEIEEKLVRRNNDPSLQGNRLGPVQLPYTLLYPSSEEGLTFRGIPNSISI

sLO-1 [2] = molecular target: T2, sLO-1 (Glycine max, UniProt P08170); assay: Incubation of thiaLAs with sLO-1 as possible substrates; assay type: biochemical, soybean; settings: over the course of one hour
T2 sequence (P08170 1-839): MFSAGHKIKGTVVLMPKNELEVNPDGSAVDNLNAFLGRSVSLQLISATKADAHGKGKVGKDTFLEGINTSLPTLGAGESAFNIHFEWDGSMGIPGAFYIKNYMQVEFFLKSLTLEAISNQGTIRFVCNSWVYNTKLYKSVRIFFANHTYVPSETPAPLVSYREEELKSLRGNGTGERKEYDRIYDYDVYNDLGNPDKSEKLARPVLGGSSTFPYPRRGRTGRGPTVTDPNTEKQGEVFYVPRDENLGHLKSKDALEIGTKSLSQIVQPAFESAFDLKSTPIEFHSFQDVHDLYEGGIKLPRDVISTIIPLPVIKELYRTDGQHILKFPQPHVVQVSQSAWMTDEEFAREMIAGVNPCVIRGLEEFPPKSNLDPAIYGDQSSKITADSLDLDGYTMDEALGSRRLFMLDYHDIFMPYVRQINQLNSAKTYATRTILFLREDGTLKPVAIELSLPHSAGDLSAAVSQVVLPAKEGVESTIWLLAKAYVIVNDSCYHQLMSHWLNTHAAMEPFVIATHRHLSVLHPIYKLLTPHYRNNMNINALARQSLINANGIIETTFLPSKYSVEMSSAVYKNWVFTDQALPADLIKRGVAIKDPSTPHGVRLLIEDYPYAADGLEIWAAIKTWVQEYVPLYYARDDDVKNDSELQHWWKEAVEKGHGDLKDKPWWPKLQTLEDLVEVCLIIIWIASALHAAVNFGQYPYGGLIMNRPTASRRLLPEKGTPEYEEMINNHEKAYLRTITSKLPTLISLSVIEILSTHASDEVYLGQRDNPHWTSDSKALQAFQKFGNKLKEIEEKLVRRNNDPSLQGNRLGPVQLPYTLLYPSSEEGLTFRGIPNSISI

sLO-1 [3] = molecular target: T2, sLO-1; assay: Consumption of the inhibitor under turnover conditions with 13-HPODE; assay type: biochemical, soybean; settings: enzyme, AA and 13-HPODE, 1 hour, HPLC
[4] = molecular target: T3, human platelet 12-lipoxygenase (12-hLO) (Homo sapiens, UniProt P18054); assay: Kinetic inhibition assay of 12-hLO; assay type: biochemical
T3 sequence (P18054 1-663): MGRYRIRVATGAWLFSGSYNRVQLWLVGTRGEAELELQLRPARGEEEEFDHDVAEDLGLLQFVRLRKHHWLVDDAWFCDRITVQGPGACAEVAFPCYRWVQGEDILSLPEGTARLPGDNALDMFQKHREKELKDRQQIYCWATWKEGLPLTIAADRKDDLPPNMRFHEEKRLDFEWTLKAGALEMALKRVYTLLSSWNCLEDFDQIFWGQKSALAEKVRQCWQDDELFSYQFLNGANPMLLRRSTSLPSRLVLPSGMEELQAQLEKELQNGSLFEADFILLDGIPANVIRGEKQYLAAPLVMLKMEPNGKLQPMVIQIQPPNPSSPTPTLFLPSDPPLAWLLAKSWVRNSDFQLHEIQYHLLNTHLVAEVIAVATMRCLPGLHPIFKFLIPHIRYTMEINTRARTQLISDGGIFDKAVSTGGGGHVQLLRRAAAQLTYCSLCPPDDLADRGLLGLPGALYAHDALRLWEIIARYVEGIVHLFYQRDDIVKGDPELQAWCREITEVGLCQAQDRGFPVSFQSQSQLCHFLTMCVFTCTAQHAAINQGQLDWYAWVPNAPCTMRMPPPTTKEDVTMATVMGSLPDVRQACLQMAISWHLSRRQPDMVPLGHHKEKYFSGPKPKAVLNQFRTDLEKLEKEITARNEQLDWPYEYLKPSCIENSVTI

[5] = molecular target: T4, human reticulocyte 15-lipoxygenase-1 (15-hLO-1) (Homo sapiens, UniProt P16050); assay: Kinetic inhibition assay of 15-hLO-1; assay type: biochemical; settings: for Ki: Kis; for Ki / Kii: noncompetitive
T4 sequence (P16050 1-662): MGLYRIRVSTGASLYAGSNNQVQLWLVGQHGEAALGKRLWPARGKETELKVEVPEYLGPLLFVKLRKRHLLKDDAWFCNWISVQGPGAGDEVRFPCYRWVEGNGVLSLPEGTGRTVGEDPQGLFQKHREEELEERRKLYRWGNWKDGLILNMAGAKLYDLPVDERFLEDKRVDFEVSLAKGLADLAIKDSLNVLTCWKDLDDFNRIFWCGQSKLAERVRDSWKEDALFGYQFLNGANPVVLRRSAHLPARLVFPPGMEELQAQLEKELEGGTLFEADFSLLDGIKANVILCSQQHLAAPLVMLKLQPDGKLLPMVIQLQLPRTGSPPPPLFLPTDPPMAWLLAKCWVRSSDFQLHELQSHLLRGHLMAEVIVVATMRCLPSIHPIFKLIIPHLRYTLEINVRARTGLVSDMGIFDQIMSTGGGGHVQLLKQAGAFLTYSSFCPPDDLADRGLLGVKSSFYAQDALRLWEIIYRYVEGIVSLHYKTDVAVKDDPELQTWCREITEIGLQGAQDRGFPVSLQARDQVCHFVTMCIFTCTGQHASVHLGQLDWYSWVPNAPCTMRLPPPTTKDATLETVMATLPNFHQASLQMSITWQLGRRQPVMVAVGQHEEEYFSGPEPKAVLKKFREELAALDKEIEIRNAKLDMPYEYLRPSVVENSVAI

sLO-1 [6] = molecular target: T2, sLO-1; assay: HPLC analysis of product regioselectivity, sLO-1; assay type: biochemical, soybean; settings: exclusive product 13-HPODE, no 9-HPODE, with and without inhibitor
12-hLO = molecular target: T5, 12-hLO (Homo sapiens, UniProt P18054); assay: HPLC analysis of product distribution, 12-hLO; assay type: biochemical; settings: AA 15 µM, inhibitor at 5 × Ki, HEPES pH 7.5; error in parentheses
T5 sequence (P18054 1-663): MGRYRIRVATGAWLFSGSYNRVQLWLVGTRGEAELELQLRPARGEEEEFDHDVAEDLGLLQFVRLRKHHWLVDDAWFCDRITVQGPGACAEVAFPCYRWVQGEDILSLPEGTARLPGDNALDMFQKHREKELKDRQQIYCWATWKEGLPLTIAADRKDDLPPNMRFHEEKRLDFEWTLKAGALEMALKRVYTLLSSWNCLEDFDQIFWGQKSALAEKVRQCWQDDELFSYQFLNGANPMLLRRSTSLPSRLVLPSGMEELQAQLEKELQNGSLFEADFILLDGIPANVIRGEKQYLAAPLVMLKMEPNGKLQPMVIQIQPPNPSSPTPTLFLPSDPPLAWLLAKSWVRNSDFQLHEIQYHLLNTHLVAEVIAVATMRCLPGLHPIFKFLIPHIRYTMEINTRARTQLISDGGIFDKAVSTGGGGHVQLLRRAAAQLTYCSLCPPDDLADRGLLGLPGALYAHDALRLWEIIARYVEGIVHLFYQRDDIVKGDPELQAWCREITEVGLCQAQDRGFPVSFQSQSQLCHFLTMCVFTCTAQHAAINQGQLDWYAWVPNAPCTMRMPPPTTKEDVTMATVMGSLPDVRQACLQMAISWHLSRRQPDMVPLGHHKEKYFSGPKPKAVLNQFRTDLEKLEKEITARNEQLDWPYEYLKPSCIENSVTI
Method in brief: (§1)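 Reaction was followed at 235 nm and products isolated after 15 min. Products were resolved by isocratic reverse-phase HPLC (55% A/45% B) against authentic HETE standards, with 8- and 12-HETE coeluting.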

15-hLO-1 = molecular target: T6, 15-hLO-1 (Homo sapiens, UniProt P16050); assay: HPLC analysis of product distribution, 15-hLO-1; assay type: biochemical; settings: AA 15 µM, inhibitor at 5 × Ki, HEPES pH 7.5; error in parentheses
T6 sequence (P16050 1-662): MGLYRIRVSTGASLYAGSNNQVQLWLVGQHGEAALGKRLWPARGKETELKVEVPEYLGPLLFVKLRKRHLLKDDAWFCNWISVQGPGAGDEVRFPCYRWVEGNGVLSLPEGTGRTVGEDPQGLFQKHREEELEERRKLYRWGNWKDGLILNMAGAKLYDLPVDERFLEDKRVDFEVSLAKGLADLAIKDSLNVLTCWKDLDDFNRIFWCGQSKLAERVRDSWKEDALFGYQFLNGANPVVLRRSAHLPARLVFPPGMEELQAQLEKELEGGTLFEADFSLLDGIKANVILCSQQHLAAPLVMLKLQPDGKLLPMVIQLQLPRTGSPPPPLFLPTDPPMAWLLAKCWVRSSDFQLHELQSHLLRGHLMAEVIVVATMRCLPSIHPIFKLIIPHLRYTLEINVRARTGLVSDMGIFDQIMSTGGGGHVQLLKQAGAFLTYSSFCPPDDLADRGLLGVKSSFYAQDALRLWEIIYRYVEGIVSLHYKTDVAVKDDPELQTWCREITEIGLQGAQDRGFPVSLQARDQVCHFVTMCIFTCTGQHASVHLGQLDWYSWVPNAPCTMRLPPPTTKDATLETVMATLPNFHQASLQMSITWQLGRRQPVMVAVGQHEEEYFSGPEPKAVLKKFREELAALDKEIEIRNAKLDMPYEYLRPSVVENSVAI
Method in brief: as §1

[7] = Ki (competitive inhibition), substrate linoleic acid, pH 10.0
[8] = substrate linoleic acid, pH 10.0
[9] = substrate LA, pH 7.5, 13-HPODE activator

CCCCS/C=C\C/C=C\CCCCCCCC(=O)O [Compound 14-thiaLA, 14-Thialinoleic acid]
Ki [1, 7]: 35 µM | Mode of inhibition [1, 8]: competitive inhibition | Activity as substrate on incubation with sLO-1 (sLO-1 [2]): did not result in any appreciable activity | Conversion of the inhibitor under turnover conditions (sLO-1 [3]): oxidized to a small extent | Substrate or inhibitor behaviour with 12-hLO ([4]; AA as substrate): neither a substrate nor an inhibitor

CCCCC/C=C\S/C=C\CCCCCCCC(=O)O [Compound 11-thiaLA, 11-Thialinoleic acid]
Ki [1, 7]: 22 µM | Ki ([1]; Kis, substrate arachidonic acid, pH 7.5, 13-HPODE activator, noncompetitive): 45.6 ± 11.1 µM | Ki ([1]; Kis, substrate arachidonic acid, pH 10.0, 13-HPODE activator, noncompetitive): 48.5 µM and 48 µM | Mode of inhibition in the presence of activator ([1]; oxidation of LA, 13-HPODE present): competitive inhibition | Mode of inhibition ([1]; substrate AA, pH 10.0 and pH 7.5, 13-HPODE activator): noncompetitive inhibition | Kii ([1]; substrate arachidonic acid, pH 7.5, 13-HPODE activator, noncompetitive): 38.2 ± 5.4 µM | Kii ([1]; substrate arachidonic acid, pH 10.0, 13-HPODE activator, noncompetitive): 36.0 ± 4.0 µM | Mode of inhibition [1, 8]: competitive inhibition | Activity as substrate on incubation with sLO-1 (sLO-1 [2]): did not result in any appreciable activity | Conversion of the inhibitor under turnover conditions (sLO-1 [3]): no discernable conversion | Mode of inhibition ([5]; AA as substrate): noncompetitive inhibitor | Ki ([5]; substrate AA, 13-HPODE activator): 11.4 µM | Ki [5, 9]: 20.1 µM | Kii ([5]; substrate AA, 13-HPODE activator, listed as 11-ThiaLA): 18.1 ± 2.0 µM | Kii ([5]; substrate AA, 13-HPODE activator, listed as 11-Thialinoleic acid): 18.1 µM | Kii [5, 9]: 20.0 ± 1.4 µM | Mode of inhibition ([5]; with respect to LA): noncompetitive inhibitor | Effect on product regioselectivity of sLO-1 (sLO-1 [6]): did not affect the product regioselectivity | Ki [4]: 2.5 µM | Mode of inhibition ([4]; AA as substrate): competitive inhibitor | Ki for 12-hLO smaller than for sLO-1 (LA) ([4]; compared with Ki for oxidation of LA by sLO-1): approximately 10 fold | Mode of inhibition in the presence of activator ([4]; oxidation of AA, 13-HPODE (16 µM) present): competitive inhibition | 8-/12-HETE (%) (12-hLO): 93 (1) % | 11-HETE (%) (12-hLO): 2 (1) % | 15-HETE (%) (12-hLO): 5 (1) % | 8-/12-HETE (%) (15-hLO-1): 16 (3) % | 11-HETE (%) (15-hLO-1): 5 (1) % | 15-HETE (%) (15-hLO-1): 79 (3) %
